HePTP inhibitor: blocks human HePTP tyrosine phosphatase; P35236; recombinant HePTP phosphatase activity, OD absorbance; inhibition, % at 20 µM; hit rate 0.64% among 110,000; AID 521; in the data active = inhibition above about 50%
E coli WT exp: E. coli BW25113 growth inhibition, expanded screen | OD600 absorbance | growth inhibition, % at 100 µM | hit rate 0.15% among 98,000;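 active = growth inhibition above about 50% at one test dose, limit read from the data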;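 note: growth measured after 20 h incubation at 37 °C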
PLAP activator: human PLAP activation; P05187; purified PLAP enzyme, luminescent substrate read-out; stronger effect = higher value; activation fold at 20 µM; hit rate 1.2% among 96,000; in the data active = activation fold above about 2
Target sequence (P05187 whole entry, looked up): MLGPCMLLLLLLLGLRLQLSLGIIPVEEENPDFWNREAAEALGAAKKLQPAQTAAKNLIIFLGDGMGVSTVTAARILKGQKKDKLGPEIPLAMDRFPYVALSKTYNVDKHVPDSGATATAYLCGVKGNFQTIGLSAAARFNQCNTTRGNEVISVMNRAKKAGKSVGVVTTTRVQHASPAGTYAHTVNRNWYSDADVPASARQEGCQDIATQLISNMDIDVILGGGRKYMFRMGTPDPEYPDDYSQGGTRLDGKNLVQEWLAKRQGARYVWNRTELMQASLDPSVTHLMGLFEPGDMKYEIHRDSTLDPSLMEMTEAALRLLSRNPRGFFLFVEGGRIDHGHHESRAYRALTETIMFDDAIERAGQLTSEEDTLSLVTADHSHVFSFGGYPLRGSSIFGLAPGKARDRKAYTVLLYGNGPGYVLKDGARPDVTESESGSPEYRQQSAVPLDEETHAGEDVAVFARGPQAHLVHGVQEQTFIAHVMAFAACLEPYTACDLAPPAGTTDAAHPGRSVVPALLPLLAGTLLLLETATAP
tolC growth inh: growth inhibitors of E. coli BW25113 tolC mutant; OD615; growth inhibition, % at 10 µM (by protocol); hit rate 2.2% among 65,000; AID 573;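 active = growth inhibition at or above a cutoff equal to the mean over every tested compound plus 3 SD, cut at about 60% in these data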;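 note: growth measured after 20 h incubation at 37 °C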
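Test system – E. coli BW25113 ΔtolC::kan, tolC deletion mutant strain · Detection – OD at 615 nm · Buffer or medium – LB with kanamycin 50 µg/mL · Times – 20 h compound exposure of bacteria at 37 °C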
PostGolgi ctrl: yeast control strain growth, post-Golgi counter-screen | inhibition, % at 10 µM | hit rate 5% among 98,000 | efflux-deficient yeast background strain, growth absorbance A615, 16 h
PostGolgi yeast: growth inhibition of a yeast mutant, post-Golgi transport screen; hit rate 0.9% among 98,000; post-Golgi transport phenotypic cell assay; inhibition, % at 10 µM; AID 739;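 note: yeast cells grown in 1536-well plates; yeast grown about 18 h at 30C before absorbance read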
Hits are given with their value; . = inactive; / = no result shown. Sampled rows, rich in hits. Any-hit rate of the full collection: about 5.4%. Cut-off read from the data, not from the text of the source, unless noted: active = inhibition above about 30%; inactive = the rest.

SMILES	HePTP inhibitor	E coli WT exp	PLAP activator	tolC growth inh	PostGolgi ctrl	PostGolgi yeast
C=CCn1c(C)cc(C(=O)CSc2n[nH]c(N)n2)c1C	/	.	2.7	/	.	.
c1ccc(Nc2nc3ccccc3[nH]2)nc1	.	.	2.2	.	.	.
CC(C)(C)c1ccc(Cn2nnc3c(=O)[nH]c(C4CCN(C(=O)Cc5cccs5)CC4)nc32)cc1	.	.	.	.	.	.
CC(=O)c1ccc(N2CCN(C(=O)c3ccco3)CC2)c(F)c1	.	.	.	.	.	.
O=C(N/N=C/c1ccc([N+](=O)[O-])o1)c1cc(-c2cccc(Br)c2)nc2ccccc12	/	.	.	/	36	103
CC12CCC(C(=O)Nc3cccc4ccccc34)(C1Br)C2(C)C (stereo not given)	/	.	.	/	40.0	.
COCC(C)n1c(C)cc(C(=O)COc2ccc(S(=O)(=O)N3CCOCC3)cc2Cl)c1C (stereo not given)	.	.	2	.	.	.
O=C(N=Nc1c(O)[nH]c(=O)[nH]c1=O)c1cccc([N+](=O)[O-])c1	.	/	/	/	/	/
O=C1C=C(Nc2ccc([N+](=O)[O-])cc2)CN1	.	/	/	/	/	/
Nc1c(C(=O)OCC2CCCO2)c2nc3ccccc3nc2n1-c1ccc2c(c1)OCCO2 (stereo not given)	.	.	.	.	.	43.1
Cc1ccc(C(=O)O)cc1-n1c(C)ccc1C	104	/	/	/	/	/
CC(=O)c1c(C(C)=O)c(C)n(NC(=O)c2ccc(Cl)cc2)c1C	/	.	.	/	.	31
Cc1nnc(Nc2ccccn2)c2ccccc12	.	.	/	.	65	.
O=C(/C=C/c1ccc(Cl)cc1)Nc1ccc(OC(F)(F)F)cc1	.	/	/	/	/	/
Cn1c(=O)[nH]c(=O)c2c1nc(N1CCN(c3cccc(Cl)c3)CC1)n2CCCc1ccccc1	.	.	.	.	.	.
Cc1ccc(NC(=O)C2CCC(C)(C(=O)NN)C2(C)C)cc1 (stereo not given)	.	/	/	/	/	/
CC(Oc1cccc(Cl)c1)C(=O)NCc1ccncc1 (stereo not given)	.	/	/	/	/	/
O=C(c1cccc([N+](=O)[O-])c1)c1ccc2c(c1)C(=O)N(c1cccc(-c3nc4ccccc4o3)c1)C2=O	.	/	/	/	/	/
CCOC(=O)c1ccc(NC(=O)CC(=O)Nc2ccc(C(=O)OCC)cc2)cc1	.	/	/	/	/	/
CCc1cc(C(=O)Cc2nc3ccccc3[nH]2)c(O)cc1O	.	.	2.3	.	.	.
Fc1ccc(-c2noc(C3CCN(Cc4cccnc4)CC3)n2)cc1	.	.	.	.	35	84
N#Cc1nc(-c2cccc(Cl)c2)oc1NCc1cccnc1	/	.	2	/	.	.
CCN1CCN(Cc2cccc(Oc3ccc(Cl)cc3)c2)CC1	/	.	.	/	.	.
CC(C)(C)C#C/C=N/n1nnc(-c2ccccc2)n1	.	/	/	/	/	/
Cc1ccc(C2NC(=O)c3c(sc4c3CCN(C)C4)N2)o1 (stereo not given)	.	.	.	.	.	32.5
SMILES	HePTP inhibitor	E coli WT exp	PLAP activator	tolC growth inh	PostGolgi ctrl	PostGolgi yeast
COc1ccccc1CNC(=O)CSCc1cnn(-c2ccccc2)c1-n1cccc1	/	.	2.7	/	.	.
COc1ccc(CC(=O)Nc2ccc(Cl)cc2C)cc1OC	.	/	/	/	/	/
Fc1ccc2[nH]c3c(NCCN4CCOCC4)ncnc3c2c1	/	.	.	/	.	.
C/C(CC(=O)Nc1cccc2c1CCCC2)=N\NC(=O)c1ccccc1N	/	.	.	/	32	.
COc1ccnc(Oc2ccc(F)cc2)c1C(=O)N/C=N/OCc1ccc(F)cc1Cl	/	.	.	/	38.1	.
NCCCSc1nc2c(c(=O)n1Cc1ccccc1)C1(CCCCC1)Cc1ccccc1-2	.	/	/	/	/	/
CN1CCc2c(sc3nc(Nc4ccccc4)n(N)c(=O)c23)C1	.	/	/	/	/	/
COc1ccc(NC(=O)N(CCO)Cc2cc3c(C)cc(C)cc3[nH]c2=O)cc1	.	.	.	.	.	.
Cc1cc(N2CCOCC2)n2ncc(-c3ccccc3)c2n1	/	.	.	/	.	.
O=C(Oc1c(Cl)cc(Cl)c2cccnc12)N1CCOCC1	.	.	.	.	.	.
Cc1ccc(-c2nc3ncccc3o2)cc1NC(=O)COc1ccc(C(C)(C)C)cc1	.	/	/	/	/	/
CCOCCCNC(=O)c1c(C)c(C(=O)OCC)n(C)c1C	.	.	.	.	.	.
c1ccc(C2=Nc3ccccc3NC(c3ccccc3)C2)cc1 (stereo not given)	.	.	.	/	36	.
O=C(Nc1cccnc1)c1ccc(CN(c2ccccc2)S(=O)(=O)c2ccccc2)cc1	104	/	/	/	/	/
O=C(CN1C(=O)/C(=C\c2ccccc2F)SC1=S)Nc1ccc(C(=O)O)cc1	52.9	/	/	/	/	/
O=C1CCCCCN1CSc1nc2ccccc2s1	.	.	.	.	45.8	.

From PubChem
